ChEMBL document CHEMBL4368933, “Structure-activity relationship of leucyladenylate sulfamate analogues as leucyl-tRNA synthetase (LRS)-targeting inhibitors of Mammalian target of rapamycin complex 1 (mTORC1)” (Bioorg Med Chem, 2019)
Calls of active or inactive are those of the source. The rule behind the calls is not given here.

How the values were obtained:
[1] = target: Leucine--tRNA ligase, cytoplasmic (Homo sapiens) (UniProt Q9P2J5); assay: Inhibition of Leucyl-tRNA synthetase-mediated mTORC1 signaling activation in human HEK293 cells assessed as reduction in leucine-induced S6K phosphorylation at 200 uM preincubated for 50 mins followed by leucine-stimulation and measured after 10 mins by Western blot analysis; assay type: cell-based
Method in brief: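 HEK293 cells pretreated with test agent at a fixed 200 µM, alongside rapamycin (100 nM) and leucinol (800 µM) as references. mTORC1 then activated by adding leucine for 10 min. S6K phosphorylation read by Western blot.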

mTORC2 (Homo sapiens) = mTORC2 (Homo sapiens) (UniProt P42345+Q6R327+Q9BVC4+Q9BPZ7); assay: Inhibition of mTORC2 signaling in human HEK293 cells assessed as reduction in leucine-induced AKT phosphorylation at 200 uM preincubated for 50 mins followed by leucine-stimulation and measured after 10 mins by Western blot analysis; assay type: cell-based
HEK293 = assay: Effect on leucine-induced AKT levels in human HEK293 cells at 200 uM preincubated for 50 mins followed by leucine-stimulation and measured after 10 mins by Western blot analysis; assay type: functional, cell-based
SK-HEP1 = assay: Antiproliferative activity against human SKHEP1 cells after 72 hrs by SRB assay; assay type: functional, cell-based; conditions: SK-HEP1, 72 h
Method in brief: (§1)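 Colorimetric growth assay with IC50 values derived; etoposide as positive control. Cell lines: A549 (lung cancer), HCT116 (colon cancer), MDA-MB-231 (breast cancer), SK-Hep-1 (liver cancer), SNU638 (stomach cancer), MRC5 (normal lung […]).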

MRC5 = assay: Antiproliferative activity against human MRC5 cells after 72 hrs by SRB assay; assay type: cell-based; conditions: MRC5, 72 h; method in brief: as §1
SNU-638 = assay: Antiproliferative activity against human SNU638 cells after 72 hrs by SRB assay; assay type: functional, cell-based; conditions: SNU-638, 72 h; method in brief: as §1
MDA-MB-231 = assay: Antiproliferative activity against human MDA-MB-231 cells after 72 hrs by SRB assay; assay type: functional, cell-based; conditions: MDA-MB-231, 72 h; method in brief: as §1
A549 = assay: Antiproliferative activity against human A549 cells after 72 hrs by SRB assay; assay type: functional, cell-based; conditions: A549, 72 h; method in brief: as §1
HCT-116 = assay: Antiproliferative activity against human HCT116 cells after 72 hrs by SRB assay; assay type: functional, cell-based; conditions: HCT-116, 72 h; method in brief: as §1

Chain of Leucine--tRNA ligase, cytoplasmic (Homo sapiens) (Q9P2J5 whole entry, looked up): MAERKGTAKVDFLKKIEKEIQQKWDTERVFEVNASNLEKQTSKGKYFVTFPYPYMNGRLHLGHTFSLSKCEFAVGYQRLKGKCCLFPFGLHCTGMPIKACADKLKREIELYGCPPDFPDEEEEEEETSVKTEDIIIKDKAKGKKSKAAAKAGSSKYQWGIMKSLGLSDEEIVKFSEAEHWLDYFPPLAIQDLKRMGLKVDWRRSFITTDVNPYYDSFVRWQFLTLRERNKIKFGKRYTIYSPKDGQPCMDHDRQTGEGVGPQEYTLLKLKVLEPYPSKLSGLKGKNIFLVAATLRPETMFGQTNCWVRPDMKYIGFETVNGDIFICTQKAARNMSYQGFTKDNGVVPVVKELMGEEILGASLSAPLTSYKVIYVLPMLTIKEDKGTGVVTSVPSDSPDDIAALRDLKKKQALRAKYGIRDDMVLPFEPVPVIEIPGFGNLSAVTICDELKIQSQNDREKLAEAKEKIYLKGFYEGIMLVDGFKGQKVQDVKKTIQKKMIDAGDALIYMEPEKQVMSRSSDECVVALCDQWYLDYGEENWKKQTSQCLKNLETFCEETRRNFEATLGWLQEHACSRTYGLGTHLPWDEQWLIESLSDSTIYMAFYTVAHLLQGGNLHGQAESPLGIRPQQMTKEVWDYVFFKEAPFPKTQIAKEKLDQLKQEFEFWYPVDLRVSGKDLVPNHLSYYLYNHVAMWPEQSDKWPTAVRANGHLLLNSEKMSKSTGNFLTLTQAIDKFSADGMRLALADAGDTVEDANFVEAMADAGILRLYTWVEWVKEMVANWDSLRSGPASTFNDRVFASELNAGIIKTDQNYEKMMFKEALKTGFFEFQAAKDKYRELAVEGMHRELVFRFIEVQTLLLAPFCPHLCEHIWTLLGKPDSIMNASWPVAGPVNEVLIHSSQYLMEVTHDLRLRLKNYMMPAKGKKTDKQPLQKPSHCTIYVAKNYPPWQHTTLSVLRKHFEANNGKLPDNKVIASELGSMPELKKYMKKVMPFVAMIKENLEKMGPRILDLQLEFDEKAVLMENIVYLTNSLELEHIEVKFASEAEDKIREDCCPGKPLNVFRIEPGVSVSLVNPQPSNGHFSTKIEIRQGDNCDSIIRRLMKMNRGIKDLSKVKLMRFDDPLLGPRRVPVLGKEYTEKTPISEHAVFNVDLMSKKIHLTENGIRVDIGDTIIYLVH

CC(C)[C@H](O)[C@@H](O)C(=O)NS(=O)(=O)OC[C@H]1O[C@@H](n2cnc3c(N)ncnc32)C[C@@H]1O
inhibition [1]: inactive

CO[C@H](C(=O)NS(=O)(=O)OC[C@H]1O[C@@H](n2cnc3c(N)ncnc32)C[C@@H]1O)[C@H](OC)C(C)C
inhibition [1]: inactive

O=C(NS(=O)(=O)OC[C@H]1O[C@@H](n2cnc3c(=O)[nH]cnc32)[C@H](O)[C@@H]1O)[C@@H](O)[C@H](O)C1CC1
inhibition [1]: inactive

CC(C)[C@@H](O)[C@H](O)C(=O)NS(=O)(=O)OC[C@H]1O[C@@H](n2cnc3c(N)ncnc32)[C@H](O)[C@@H]1O
inhibition (mTORC2 (Homo sapiens)): inactive
inhibition [1]: Active
Activity (HEK293): inactive

CC(C)c1cc(C(=O)NS(=O)(=O)OC[C@H]2O[C@@H](n3cnc4c(N)ncnc43)[C@H](O)[C@@H]2O)n(C)n1
inhibition [1]: Active

CC(C)/C=C/C(=O)NS(=O)(=O)OC[C@H]1O[C@@H](n2cnc3c(N)ncnc32)[C@H](O)[C@@H]1O
inhibition [1]: Active

COc1cc([C@@H]2c3cc4c(cc3[C@@H](O[C@@H]3O[C@@H]5CO[C@@H](C)O[C@H]5[C@H](O)[C@H]3O)[C@H]3COC(=O)[C@H]23)OCO4)cc(OC)c1O [ETOPOSIDE]
IC50 (SK-HEP1): 0.41 µM
IC50 (MRC5): 12.7 µM
IC50 (SNU-638): 0.34 µM
IC50 (MDA-MB-231): 3.38 µM
IC50 (A549): 0.47 µM
IC50 (HCT-116): 1.22 µM

CC(C)[C@@H](O)[C@H](O)C(=O)NS(=O)(=O)OC[C@H]1O[C@@H](n2cnc3c(=O)[nH]cnc32)[C@H](O)[C@@H]1O
IC50 (SK-HEP1): > 20 µM
inhibition [1]: Active
IC50 (MRC5): > 20 µM
IC50 (SNU-638): > 20 µM
IC50 (MDA-MB-231): > 20 µM
IC50 (A549): > 20 µM
IC50 (HCT-116): > 20 µM

CC(C)(C)c1cc(C(=O)NS(=O)(=O)OC[C@H]2O[C@@H](n3cnc4c(N)ncnc43)[C@H](O)[C@@H]2O)[nH]n1
inhibition [1]: Active

CC(C)[C@@H](O)[C@H](O)C(=O)NS(=O)(=O)OC[C@H]1O[C@@H](n2cnc3c(N)nc(I)nc32)[C@H](O)[C@@H]1O
inhibition (mTORC2 (Homo sapiens)): inactive
inhibition [1]: Active
Activity (HEK293): inactive

Nc1ncnc2c1ncn2[C@@H]1O[C@H](COS(=O)(=O)NC(=O)c2cc(C3CC3)n[nH]2)[C@@H](O)[C@H]1O
inhibition [1]: inactive

Nc1ncnc2c1ncn2[C@@H]1O[C@H](COS(=O)(=O)NC(=O)[C@@H](O)[C@H](O)C2CC2)[C@H]2NC(=O)O[C@H]21
inhibition [1]: Active

CC(C)C[C@H](N)C(=O)NS(=O)(=O)OC[C@H]1O[C@@H](n2cnc3c(N)ncnc32)[C@H](O)[C@@H]1N
inhibition [1]: inactive

CC(C)c1cc(C(=O)NS(=O)(=O)OC[C@H]2O[C@@H](n3cnc4c(N)nc(I)nc43)[C@H](O)[C@@H]2O)[nH]n1
inhibition [1]: inactive

Nc1nc(I)nc2c1ncn2[C@@H]1O[C@H](COS(=O)(=O)NC(=O)[C@@H](O)[C@H](O)C2CC2)[C@@H](O)[C@H]1O
IC50 (SK-HEP1): 5.86 µM
inhibition [1]: Active
IC50 (MRC5): > 20 µM
IC50 (SNU-638): 4.77 µM
IC50 (MDA-MB-231): 16.7 µM
IC50 (A549): 4.84 µM
IC50 (HCT-116): 7.27 µM

CC(C)c1cc(C(=O)NS(=O)(=O)OC[C@H]2O[C@@H](n3cnc4c(N)nc(I)nc43)[C@H](O)[C@@H]2O)n(C)n1
inhibition [1]: Active

CO[C@H](C(=O)NS(=O)(=O)OC[C@H]1O[C@@H](n2cnc3c(N)ncnc32)C[C@@H]1O)[C@H](O)C(C)C
inhibition [1]: inactive

CN[C@@H](CC(C)C)C(=O)NS(=O)(=O)OC[C@H]1O[C@@H](n2cnc3c(N)ncnc32)[C@H](O)[C@@H]1O
inhibition [1]: inactive

CC(C)C[C@H](O)C(=O)NS(=O)(=O)OC[C@@H]1C[C@@H](O)[C@H](n2cnc3c(N)ncnc32)O1
inhibition (mTORC2 (Homo sapiens)): Active
inhibition [1]: inactive

CC(C)[C@H](O)[C@@H](O)C(=O)NS(=O)(=O)OC[C@H]1O[C@@H](n2cnc3c(N)ncnc32)[C@H](O)[C@@H]1O
inhibition (mTORC2 (Homo sapiens)): inactive
inhibition [1]: inactive
Activity (HEK293): inactive

CO[C@H](C(=O)NS(=O)(=O)OC[C@H]1O[C@@H](n2cnc3c(N)nc(Cl)nc32)[C@H](O)[C@@H]1O)[C@H](OC)C(C)C
IC50 (SK-HEP1): > 20 µM
inhibition [1]: Active
IC50 (MRC5): > 20 µM
IC50 (SNU-638): > 20 µM
IC50 (MDA-MB-231): > 20 µM
IC50 (A549): > 20 µM
IC50 (HCT-116): > 20 µM

Nc1ncnc2c1ncn2[C@@H]1O[C@H](COS(=O)(=O)NC(=O)[C@@H](O)[C@H](O)C2CC2)[C@@H](O)[C@@H]1O
IC50 (SK-HEP1): 7.26 µM
inhibition [1]: Active
IC50 (MRC5): > 20 µM
IC50 (SNU-638): 5.7 µM
IC50 (MDA-MB-231): 17.8 µM
IC50 (A549): 6.93 µM
IC50 (HCT-116): 9.14 µM

CO[C@H](C(=O)NS(=O)(=O)OC[C@H]1O[C@@H](n2cnc3c(N)ncnc32)[C@H](O)[C@@H]1O)[C@H](OC)C(C)C
inhibition [1]: inactive
